From ChEMBL document CHEMBL1833790, “N-(2-{3-[3,5-bis(trifluoromethyl)phenyl]ureido}ethyl)-glycyrrhetinamide (6b): a novel anticancer glycyrrhetinic acid derivative that targets the proteasome and displays anti-kinase activity” (J Med Chem, 2011) come the findings set out here.

The source made the active and inactive calls. No cut-off for these calls is given here.

In data set [1] the target is T1, Peroxisome proliferator-activated receptor gamma (Homo sapiens) (UniProt P37231).
T1 sequence (whole entry): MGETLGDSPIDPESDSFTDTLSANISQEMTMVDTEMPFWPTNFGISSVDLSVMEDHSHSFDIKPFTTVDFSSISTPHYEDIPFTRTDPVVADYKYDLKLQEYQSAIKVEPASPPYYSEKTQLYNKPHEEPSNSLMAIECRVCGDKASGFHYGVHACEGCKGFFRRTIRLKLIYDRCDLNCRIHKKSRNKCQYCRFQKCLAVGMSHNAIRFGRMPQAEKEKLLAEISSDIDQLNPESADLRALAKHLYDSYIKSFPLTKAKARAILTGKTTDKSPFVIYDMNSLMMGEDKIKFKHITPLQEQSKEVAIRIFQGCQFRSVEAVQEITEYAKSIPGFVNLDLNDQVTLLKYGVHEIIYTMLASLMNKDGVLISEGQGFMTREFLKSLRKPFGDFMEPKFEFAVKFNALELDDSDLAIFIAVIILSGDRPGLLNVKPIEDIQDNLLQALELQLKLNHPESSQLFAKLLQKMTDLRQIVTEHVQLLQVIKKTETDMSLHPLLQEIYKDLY
Description: Inhibition of PPARgamma activity in human U373 cells at 25 uM after 6 hrs by spectrophotometric analysis relative to control. The note with it: U-373MG ATCC. In kind it is cell-based. The gist of the method: (§1)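 Human U373 glioblastoma cells exposed to compound for 6 h, then detached with trypsin. Nuclear extracts prepared by hypotonic lysis with Nonidet P-40 and extraction buffer with protease inhibitor, clarified at 14 000 g, 4 °C. Extracts bound overnight at 4 °C in a PPAR-γ transcription factor ELISA kit, with primary antibody then HRP anti-rabbit. Absorbance read at 450 nm; triplicates, mean ± SD versus control.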

For data set [2], the system named is U-373MG ATCC. Description: Activation of chymotrypsin-like activity of 20S proteasome in human U373 cells at 25 uM after 2 days by bioluminescence assay. It counts as cell-based. The gist of the method: (§2)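 Chymotrypsin-like site, substrate Suc-LLVY-Glo. U373 cells were seeded at 5000 cells/mL for 48 h and exposed two days. After a PBS wash and 0.025% digitonin permeabilisation, Proteasome-Glo reagent was added. Bioluminescence was read after 10 min dark incubation. Triplicates, normalised by a concurrent MTT viability assay run in identical conditions.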

The test system of data set [3] is U-373MG ATCC. Nature of the data set: Inhibition of trypsin-like activity of 20S proteasome in human U373 cells at 25 uM after 2 days by bioluminescence assay. It counts as cell-based. The gist of the method: (§3)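 U373 GBM cells seeded at 5000 cells/mL and grown 48 h, then treated for two days. Cells washed in PBS and permeabilised with 0.025% digitonin. Proteasome-Glo reagent added with Suc-LLVY-Glo (chymotrypsin-like), Z-LRR-Glo (trypsin-like) or Z-nLPnLD-Glo (caspase-like) substrate. Luminescence read after 10 min in the dark and normalised to a parallel MTT viability assay; triplicates. MG-132 at 0.5 μM used as reference.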

Data set [4] deals with U-373MG ATCC. Nature of the data set: Activation of caspase-like activity of 20S proteasome in human U373 cells at 25 uM after 2 days by bioluminescence assay. It counts as cell-based. The gist of the method:
(§4)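 Caspase-like site, substrate Z-nLPnLD-Glo. U373 cells were plated at 5000 cells/mL for 48 h, then treated two days. Cells were PBS-washed and permeabilised with 0.025% digitonin before Proteasome-Glo reagent was added. Luminescence was read after 10 min in the dark. Triplicates, normalised to a parallel MTT viability assay under identical conditions.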

Data set [5] can be described thus: Chemical stability of the compound in MEM cell culture medium after 7 days by HPLC analysis. In kind it is physicochemical. Conditions: read-out: Stability. The gist of the method: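 Compound incubated in MEM culture medium at 37 °C for 7 days, then analysed by HPLC on RX-C8 (5 μm) column with MeOH–water 90:10 (0.1% TFA), diode-array detection. Expressed as % of incubated compound recovered.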

The subject of a further data set is A549. Description: Growth inhibition in apoptosis-resistant human A549 after 3 days by MTT assay. It counts as functional. The note with it: A549, 72 h. The gist of the method: (§5)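 Cells grown in RPMI with 10% heat-inactivated FCS, 4 mM glutamine, gentamicin and penicillin–streptomycin. Drug exposure 3 days, growth read by MTT colorimetric assay. Nine concentrations from 0.01 to 100 μM in semilog steps, six replicates each; IC50 derived per cell line.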
For orientation: Tetrazolium dyes change colour on reduction, which living cells bring about.

A further data set has as its system SK-MEL-28. Nature of the data set: Growth inhibition in apoptosis-resistant human SK-MEL-28 after 3 days by MTT assay. It counts as functional. Conditions: SK-MEL-28, 72 h. The gist of the method:
as §5

For the next data set, the system named is T98G. Nature of the data set: Growth inhibition in apoptosis-resistant human T98G after 3 days by MTT assay. In kind it is functional. The note with it: 72 h. The essentials: as §5
The nature of data set [6]: Growth inhibition in apoptosis-resistant human U373 after 3 days by MTT assay. Conditions: U373 MG, 72 h. It counts as functional, U-373MG ATCC. The essentials:
as §5

In a further data set the test system is Hs 683. Nature of the data set: Growth inhibition in apoptosis-sensitive human Hs683 after 3 days by MTT assay. In kind it is functional. Conditions: Hs 683, 72 h. The gist of the method: as §5
The subject of the next data set is PC-3. Nature of the data set: Growth inhibition in apoptosis-sensitive human PC3 after 3 days by MTT assay. It counts as functional. Conditions: PC-3, 72 h. The essentials: as §5
The next data set relates to MCF7. Nature of the data set: Growth inhibition in apoptosis-sensitive human MCF7 after 3 days by MTT assay. It counts as functional. The note with it: MCF7, 72 h. The gist of the method: as §5
The test system of another data set is B16-F10. Nature of the data set: Growth inhibition in mouse B16F10 after 3 days by MTT assay. Conditions: B16-F10, 72 h. It counts as functional. The gist of the method:
as §5

Data set [7] addresses T1, Peroxisome proliferator-activated receptor gamma (Homo sapiens). Nature of the data set: Inhibition of PPARgamma activity in human U373 cells at 3 uM after 6 hrs by spectrophotometric analysis relative to control. It counts as cell-based. The note with it: U-373MG ATCC. The essentials:
as §1

The test system of data set [8] is U-373MG ATCC. Description: Activation of chymotrypsin-like activity of 20S proteasome in human U373 cells at 3 uM after 2 days by bioluminescence assay. In kind it is cell-based. The essentials:
as §2

Data set [9] deals with U-373MG ATCC. Nature of the data set: Inhibition of trypsin-like activity of 20S proteasome in human U373 cells at 3 uM after 2 days by bioluminescence assay. It counts as cell-based. The essentials:
as §3

The subject of data set [10] is U-373MG ATCC. Description: Activation of caspase-like activity of 20S proteasome in human U373 cells at 3 uM after 2 days by bioluminescence assay. In kind it is cell-based. The essentials: as §4
Data set [11] addresses T1, Peroxisome proliferator-activated receptor gamma (Homo sapiens). Nature of the data set: Inhibition of PPARgamma activity in human U373 cells at 50 uM after 6 hrs by spectrophotometric analysis relative to control. It counts as cell-based. The note with it: U-373MG ATCC. The essentials:
as §1

The subject of data set [12] is U-373MG ATCC. Nature of the data set: Activation of chymotrypsin-like activity of 20S proteasome in human U373 cells at 50 uM after 2 days by bioluminescence assay. It counts as cell-based. The gist of the method: as §2
In data set [13] the test system is U-373MG ATCC. Description: Inhibition of trypsin-like activity of 20S proteasome in human U373 cells at 50 uM after 2 days by bioluminescence assay. In kind it is cell-based. The gist of the method:
as §3

In data set [14] the test system is U-373MG ATCC. Nature of the data set: Activation of caspase-like activity of 20S proteasome in human U373 cells at 50 uM after 2 days by bioluminescence assay. It counts as cell-based. The essentials:
as §4

One may read the GI50 as the concentration giving 50% growth inhibition. A higher GI50 goes with lower sensitivity of the cells. As for `CC1(C)[C@@H](O)CC[C@]2(C)[C@H]3C(=O)C=C4[C@@H]5C[C@@](C)(C(=O)NCCNC(=S)Nc6ccccc6)CC[C@]5(C)CC[C@@]4(C)[C@]3(C)CC[C@@H]12`, the inhibition result (in data set [1]; in the data set with U-373MG ATCC [3]) was “Active” each time. The outcome in the data set with U-373MG ATCC [2] and in the data set on U-373MG ATCC [4] was Active. For the same compound, in data set [5], the remaining at 168 h stood at 94%. Further, the GI50 worked out at 31 µM in the data set on A549; 38 µM with SK-MEL-28; 25 µM in the data set with T98G; 29 µM in data set [6]; 8 µM in the data set on Hs 683; 9 µM in the data set on PC-3. Moreover, the GI50 was found to be 30 µM in the data set on MCF7 and 34 µM in the data set with B16-F10.

For the compound `COc1cc(/C=C/C(C)=O)ccc1OC(=O)[C@@]1(C)CC[C@]2(C)CC[C@]3(C)C(=CC(=O)[C@@H]4[C@@]5(C)CC[C@H](O)C(C)(C)[C@@H]5CC[C@]43C)[C@@H]2C1`, the inhibition entry (in data set [7]; with U-373MG ATCC [9]) was “Active” throughout. Besides, the outcome in the data set on U-373MG ATCC [8] and in the data set on U-373MG ATCC [10] was Active. Further, the remaining at 168 h in data set [5] was 68%. Moreover, the GI50 amounted to 2 µM in the data set on A549; 3 µM in the data set with SK-MEL-28; 3 µM in the data set on T98G; 2 µM in [6]; 3 µM in the data set with Hs 683; 2 µM in the data set with PC-3. In addition, the 50% growth inhibitory concentration (GI50) in the data set on MCF7 and in the data set on B16-F10 was 3 µM throughout.

As to `CC1(C)[C@@H](O)CC[C@]2(C)[C@H]3C(=O)C=C4[C@@H]5C[C@@](C)(C(=O)NCc6ccc(C(F)(F)F)cc6)CC[C@]5(C)CC[C@@]4(C)[C@]3(C)CC[C@@H]12`, the inhibition result (in [11]; in the data set with U-373MG ATCC [13]) was “Active” throughout. The result with U-373MG ATCC [12] and in the data set with U-373MG ATCC [14] was Active. The remaining at 168 h in data set [5] was 95%. In addition, the GI50 in the data set with A549 amounted to 37 µM; with SK-MEL-28, 65 µM; in the data set on T98G it was 67 µM; in data set [6] it was 44 µM; in the data set with Hs 683 it was 49 µM; with PC-3, 35 µM. Besides, the GI50 with MCF7 is 29 µM; in the data set on B16-F10 it was 39 µM.
